This note sets out measurements from the array DNA melting data of Ke et al. (doi:10.1101/2024.01.08.574731).

Series [1] is described as follows: folding enthalpy; higher = less favourable; fluorescence melt of hairpins on a sequencing array, two-state fit. Particulars: sodium 0.088 M. In a few lines:
(§1)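 Hairpins were imaged by Cy3 fluorescence on a sequenced MiSeq flow cell with annealed Cy3 and quencher oligos, in 50 mM Na-HEPES pH 8.0, 25 mM NaCl, in 2.5 °C steps up to 60 °C. Bootstrapped two-state fits of normalised signals gave melting temperature and folding enthalpy. Four replicates were combined by inverse variance, and fitted temperatures were raised by 9.35 °C to match UV melts.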

Series [2] can be described thus: melting temperature; fluorescence melt of hairpins on a sequencing array, two-state fit, raised by 9.35 °C to match UV melts. Particulars: sodium 0.088 M. In a few lines: as §1

On to GTAGGCTCGAAAGAGTAC (((..(((....)))))), for which the folding enthalpy in series [1] was -10.6 kcal/mol. Moreover, the Tm in series [2] amounted to 29.2 °C.

As for GTAGGGCGAAAGCCATAC (((.(((....))).))), the folding enthalpy in series [1] is -22.2 kcal/mol. Further, the Tm in series [2] came to 55.6 °C.

Regarding GTAGGTGGAAACACCCAC ((.((((....)))).)), the folding enthalpy in series [1] is -13.1 kcal/mol. In addition, in series [2], the Tm came out at 34.7 °C.

In the case of GTAGGTGGAAACACTTAC (((.(((....))).))), in series [1], the folding enthalpy is -28.4 kcal/mol. For the same sequence, in series [2], the Tm was 39.5 °C.

For the sequence GTAGGTGGAAACATCTGC (.((.((....)).)).), in series [1], the folding enthalpy was -18.4 kcal/mol. The Tm in series [2] worked out at 30 °C.

For GTAGTAGGAAACCACTAC (((((.(....).))))), in series [1], the folding enthalpy is -28.9 kcal/mol. In addition, the Tm in series [2] came to 35 °C.

Take GTAGTAGGAAACTATTAC (((.(((....))).))): in series [1], the folding enthalpy was -17.7 kcal/mol. Further, the Tm in series [2] was 29.9 °C.

GTAGTCGAAAGACATAC ((((((....))).))): the folding enthalpy in series [1] was -16.2 kcal/mol. The Tm in series [2] came to 35.2 °C.

In the case of GTAGTCGAAAGACGTAC ((((((....))).))), the folding enthalpy in series [1] was -19.1 kcal/mol. Moreover, the Tm in series [2] came to 47.6 °C.

As for GTAGTGCCGAAAGGCTAC (((..(((....)))))), the folding enthalpy in series [1] is -9.39 kcal/mol. Moreover, in series [2], the Tm was found to be 36.2 °C.

In the case of GTAGTTGAAAAACTAC ((((((....)))))), in series [1], the folding enthalpy was -30.9 kcal/mol. Besides, the Tm in series [2] stood at 48.9 °C.

For GTAGTTGGAAACAACCAC ((.((((....)))).)), the folding enthalpy in series [1] is -18.7 kcal/mol. Moreover, in series [2], the Tm came out at 32.6 °C.

Regarding GTATAAACGAAAGTTTAC (((..(((....)))))), the folding enthalpy in series [1] was -11.8 kcal/mol. Also, the Tm in series [2] was 29.4 °C.

In the case of GTATACACGAAAGTGTAC (((..(((....)))))), the folding enthalpy in series [1] is -9.78 kcal/mol. The Tm in series [2] was 31.1 °C.

GTATACGAAAGTAAATAC ((((((....)))..))): the folding enthalpy in series [1] was -14.8 kcal/mol. Also, in series [2], the Tm turned out to be 27.7 °C.

In the case of GTATACGAAAGTACATAC ((((((....)))..))), the folding enthalpy in series [1] was -10.6 kcal/mol. The Tm in series [2] stood at 21.3 °C.

As for GTATACGAAAGTACGTAC ((((((....)))..))), the folding enthalpy in series [1] was -14 kcal/mol. Also, the Tm in series [2] was found to be 26.7 °C.

With GTATACGCGAAAGCGTAC (((..(((....)))))), the folding enthalpy in series [1] is -7.12 kcal/mol. Further, the Tm in series [2] worked out at 37.9 °C.

On to GTATACGGAAACGTATAC (((((((....))))))), for which, in series [1], the folding enthalpy is -44.8 kcal/mol. Moreover, in series [2], the Tm turned out to be 55.9 °C.

On to GTATACTCGAAAGAGTAC (((..(((....)))))), for which the folding enthalpy in series [1] was -11.6 kcal/mol. Also, the Tm in series [2] is 35 °C.

Turning to GTATAGCGAAAGCTGTAC (((.(((....))).))), the folding enthalpy in series [1] was -31.5 kcal/mol. In addition, the Tm in series [2] came to 51.1 °C.

As to GTATAGGGAAACCTATAC (((((((....))))))), the folding enthalpy in series [1] is -41 kcal/mol. In series [2], the Tm came to 50.1 °C.

For the sequence GTATAGGGAAACTTATAC (((((.(....).))))), the folding enthalpy in series [1] was -14.2 kcal/mol. Moreover, the Tm in series [2] turned out to be 27.7 °C.

For the sequence GTATATACGAAAGTATAC (((..(((....)))))), in series [1], the folding enthalpy was -16.1 kcal/mol. For the same sequence, the Tm in series [2] was 29.6 °C.

With GTATATCGAAAGATTAC (((.(((....)))))), in series [1], the folding enthalpy is -14.6 kcal/mol. Moreover, in series [2], the Tm came to 31 °C.

With GTATATGCGAAAGCATAC (((..(((....)))))), the folding enthalpy in series [1] is -8.89 kcal/mol. In addition, the Tm in series [2] was determined as 32.1 °C.

For GTATATGGAAACATATGC (.(((((....))))).), the folding enthalpy in series [1] was -25 kcal/mol. The Tm in series [2] amounted to 36.5 °C.

Regarding GTATCACGAAAGTGCTAC (((.(((....))).))), in series [1], the folding enthalpy is -22.7 kcal/mol. Also, the Tm in series [2] was 41.1 °C.

Take GTATCACGAAAGTGTAC (((.(((....)))))): in series [1], the folding enthalpy is -18.1 kcal/mol. For the same sequence, in series [2], the Tm was determined as 42.6 °C.

Regarding GTATCAGAAATGATAC ((((((....)))))), the folding enthalpy in series [1] was -31.6 kcal/mol. Moreover, in series [2], the Tm worked out at 45.6 °C.

Turning to GTATCAGGAAACCGATAC (((((.(....).))))), the folding enthalpy in series [1] is -30.7 kcal/mol. Moreover, the Tm in series [2] amounted to 38.1 °C.

Regarding GTATCAGGAAACTGACAC ((.((((....)))).)), in series [1], the folding enthalpy is -22.7 kcal/mol. Besides, the Tm in series [2] came to 32.1 °C.

In the case of GTATCAGGAAACTGATGC (.(((((....))))).), the folding enthalpy in series [1] is -24.8 kcal/mol. Besides, in series [2], the Tm was 45 °C.

As to GTATCCGAAAGGATAC ((((((....)))))), in series [1], the folding enthalpy was -35.1 kcal/mol. In series [2], the Tm was 65.8 °C.

Turning to GTATCCGGAAACGGATAC (((((((....))))))), the folding enthalpy in series [1] was -36.6 kcal/mol. In addition, the Tm in series [2] was 63.7 °C.

With GTATCCGGAAACGGGTAC (((.(((....))).))), the folding enthalpy in series [1] was -42.2 kcal/mol. For the same sequence, the Tm in series [2] is 51.3 °C.

With GTATCGCGAAAGCGTTAC (((.(((....))).))), the folding enthalpy in series [1] is -21.2 kcal/mol. For the same sequence, the Tm in series [2] stood at 48.4 °C.
